Measurements: paper PMC7856040 (ChemMedChem, 2020)

Tests used:
[1] = molecular target: AeKir (Aedes aegypti, UniProt L0EQS9); experiment: fluorescence-based in vitro thallium; assay type: cell-based; conditions: HEK293
In short: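 Fluorescence thallium-flux read-out in HEK293 cells expressing AeKir under tetracycline induction. Signals normalized to baseline Tl+ flux in the same line left uninduced by tetracycline. IC50 is the mean ± SEM of at least three independent experiments. Percent inhibition is taken at the highest concentration tested.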

[2] = system: first instar (Liverpool, LVP) Ae. aegypti; experiment: larvae toxicity screen, small molecules added to the rearing water; assay type: in vivo; conditions: for mortality at 48 h compared to VU854: 100 μM, first instar LVP larvae, one-way ANOVA, Dunnett's test; for mortality at 100 µM: Aedes aegypti, 48 h, read-out: mortality at 48 h
[3] = system: first instar (LVP or PR) Ae. aegypti; experiment: larval toxicity concentration response curve; assay type: in vivo

| Compound | inhibition at 30000 µM [1] [%] | other results |
| --- | --- | --- |
| CC(Nc1cc(N2CCN(S(=O)(=O)c3ccc(F)cc3)CC2)ccc1[N+](=O)[O-])c1nccs1 (stereo not shown) [Compound 9i, 5-(4-((4-fluorophenyl)sulfonyl)piperazin-1-yl)-2-nitro-N-(1-(thiazol-2-yl)ethyl)aniline] | 107 |  |
| Cc1ncc(CNc2cc(N3CCN(S(=O)(=O)c4ccc(F)cc4)CC3)ccc2[N+](=O)[O-])s1 [Compound 9j, 5-(4-((4-fluorophenyl)sulfonyl)piperazin-1-yl)-N-((2-methylthiazol-5-yl)methyl)-2-nitroaniline] | 111 |  |
| O=[N+]([O-])c1ccc(N2CCN(S(=O)(=O)c3ccc(F)cc3)CC2)cc1NCc1ccco1 [Compound 9a, 5-(4-((4-fluorophenyl)sulfonyl)piperazin-1-yl)-N-(furan-2-ylmethyl)-2-nitroaniline] | 96 |  |
| O=[N+]([O-])c1ccc(N2CCN(S(=O)(=O)c3ccc(F)cc3)CC2)cc1NCc1ncco1 [Compound 9k, 5-(4-((4-fluorophenyl)sulfonyl)piperazin-1-yl)-2-nitro-N-(oxazol-2-ylmethyl)aniline] | 98 |  |
| Cc1cc(CNc2cc(N3CCN(S(=O)(=O)c4ccc(F)cc4)CC3)ccc2[N+](=O)[O-])no1 [Compound 9f, 5-(4-((4-fluorophenyl)sulfonyl)piperazin-1-yl)-N-((5-methylisoxazol-3-yl)methyl)-2-nitroaniline] | 109 |  |
| Cc1nnc(CNc2cc(N3CCN(S(=O)(=O)c4ccc(F)cc4)CC3)ccc2[N+](=O)[O-])o1 [Compound 9g, 5-(4-((4-fluorophenyl)sulfonyl)piperazin-1-yl)-N-((5-methyl-1,3,4-oxadiazol-2-yl)methyl)-2-nitroaniline] | 110 |  |
| O=[N+]([O-])c1ccc(N2CCN(S(=O)(=O)c3ccc(F)cc3)CC2)cc1NCc1nccs1 [Compound 9h, 5-(4-((4-fluorophenyl)sulfonyl)piperazin-1-yl)-2-nitro-N-(thiazol-2-ylmethyl)aniline] | 97 |  |
| O=[N+]([O-])c1ccc(N2CCN(S(=O)(=O)c3ccc(F)cc3)CC2)cc1F [Compound 8, 1-(3-fluoro-4-nitrophenyl)-4-((4-fluorophenyl)sulfonyl)piperazine] | 100 | mortality at 48 h compared to VU854 [2]: significantly greater mortality; mortality at 100 µM [2]: 100%; times more potent against the LVP strain (versus PR) ([3]; CRC, 48 h): ~ 2 times |
| CC(Nc1cc(N2CCN(S(=O)(=O)c3ccc(F)cc3)CC2)ccc1[N+](=O)[O-])c1ncco1 (stereo not shown) [Compound 9l, 5-(4-((4-fluorophenyl)sulfonyl)piperazin-1-yl)-2-nitro-N-(1-(oxazol-2-yl)ethyl)aniline] | 109 |  |

Now from value to compound, other results behind:

| inhibition at 30000 µM [1] [%] | Compound | other results |
| --- | --- | --- |
| 29 | O=[N+]([O-])c1ccc(N2CCN(S(=O)(=O)c3ccc(F)cc3)CC2)cc1NCc1nc2ccccc2o1 [Compound 9u, N-(benzo[d]oxazol-2-ylmethyl)-5-(4-((4-fluorophenyl)sulfonyl)piperazin-1-yl)-2-nitroaniline] |  |
| 99 | O=[N+]([O-])c1ccc(N2CCN(S(=O)(=O)c3ccc(F)cc3)CC2)cc1NCc1ccon1 [Compound 9r, 5-(4-((4-fluorophenyl)sulfonyl)piperazin-1-yl)-N-(isoxazol-3-ylmethyl)-2-nitroaniline] |  |
| 109 | O=[N+]([O-])c1ccc(N2CCN(S(=O)(=O)c3ccc(F)cc3)CC2)cc1NCc1ncon1 [Compound 9p, N-((1,2,4-oxadiazol-3-yl)methyl)-5-(4-((4-fluorophenyl)sulfonyl)piperazin-1-yl)-2-nitroaniline] | mortality at 48 h compared to VU854 [2]: significantly greater mortality; mortality at 100 µM [2]: 99%; mortality at 100 µM ([3]; Aedes aegypti, 48 h, read-out: maximal mortality within 48 h): ~50%; pathology observed in treated larvae ([3]; contiguous trail of excrement from midgut beyond the rectum): constipation or excretory failure |
| 61 | Cc1nnc(CNc2cc(N3CCN(S(=O)(=O)c4ccc(F)cc4)CC3)ccc2[N+](=O)[O-])s1 [Compound 9s, 5-(4-((4-fluorophenyl)sulfonyl)piperazin-1-yl)-N-((5-methyl-1,3,4-thiadiazol-2-yl)methyl)-2-nitroaniline] | mortality at 48 h compared to VU854 [2]: similarly efficacious as VU854 |
| 109 | Cc1nc(CNc2cc(N3CCN(S(=O)(=O)c4ccc(F)cc4)CC3)ccc2[N+](=O)[O-])no1 [Compound 9q, 5-(4-((4-fluorophenyl)sulfonyl)piperazin-1-yl)-N-((5-methyl-1,2,4-oxadiazol-3-yl)methyl)-2-nitroaniline] | mortality at 48 h compared to VU854 [2]: similarly efficacious as VU854 |
| 106 | Cc1ncc(CNc2cc(N3CCN(S(=O)(=O)c4ccc(F)cc4)CC3)ccc2[N+](=O)[O-])o1 [Compound 9o, 5-(4-((4-fluorophenyl)sulfonyl)piperazin-1-yl)-N-((2-methyloxazol-5-yl)methyl)-2-nitroaniline] |  |
| 100 | Cc1cnc(CNc2cc(N3CCN(S(=O)(=O)c4ccc(F)cc4)CC3)ccc2[N+](=O)[O-])o1 [Compound 9n, 5-(4-((4-fluorophenyl)sulfonyl)piperazin-1-yl)-N-((5-methyloxazol-2-yl)methyl)-2-nitroaniline] | mortality at 48 h compared to VU854 [2]: similarly efficacious as VU854 |
| 99 | O=[N+]([O-])c1ccc(N2CCN(S(=O)(=O)c3ccc(F)cc3)CC2)cc1NCc1cnco1 [Compound 9m, 5-(4-((4-fluorophenyl)sulfonyl)piperazin-1-yl)-2-nitro-N-(oxazol-5-ylmethyl)aniline] |  |
| 10 | O=[N+]([O-])c1ccc(N2CCN(S(=O)(=O)c3ccc(F)cc3)CC2)cc1NCc1cc2ccccc2o1 [Compound 9t, N-(benzofuran-2-ylmethyl)-5-(4-((4-fluorophenyl)sulfonyl)piperazin-1-yl)-2-nitroaniline] |  |
